Published values collected from several papers.
Target: Serine/threonine-protein kinase PAK 5 (PAK5, Homo sapiens, UniProt Q9P286)

SMILES | read-out | technique | tested at | remaining binding [%]
CNCc1ccccc1-c1csc([C@H](C)Nc2nc(C)nc3cc(OC)c(OC)cc23)c1 | cell-free assay | competition with immobilised ligand | 1 µM | 100
O=C(NCCCN1CCOCC1)c1ccc(Nc2ncc(Cl)c(-c3ccc(Cl)s3)n2)cc1 | binding | competition with immobilised ligand | 1 µM | 73
c1cnn2ncc(-c3ccnc(N4CCC45COC5)n3)c2c1 | binding | – | 1 µM | 85
FC(F)(F)Oc1cccc(-c2cnc3ccc(-c4ccncc4)nn23)c1 | cell-free assay | competition with immobilised ligand | 5 µM | 43
CC1=C(C#N)C(c2ccc3c(c2)c(NC(=O)c2ccccc2C)nn3C)C(C#N)=C(C)N1 | cell-free assay | competition with immobilised ligand | 1 µM | 100
Cc1cnc(Nc2ccc(C(=O)N3CCC(N4CCCC4)CC3)cc2)nc1-c1cc2ccccc2s1 | binding | competition with immobilised ligand | 1 µM | 68
CN(C)c1ncc(F)c(-c2cnn3ncccc23)n1 | binding | – | 1 µM | 76
CN(C)c1ncnc(-c2ccc3nc(Nc4cc(CN5CCN(C(=O)CC(F)(F)F)CC5)ccn4)[nH]c3c2)c1Cl | cell-free assay | competition with immobilised ligand | 1 µM | 85
Cc1cnn2ncc(-c3ccnc(N(C)C)n3)c2c1 | binding | – | 1 µM | 0
CN(C)CC#Cc1ccc(OCCCc2sc(N3CCc4cccc(C(=O)Nc5nc6ccccc6s5)c4C3)nc2C(=O)O)c(F)c1 | cell-free assay | competition with immobilised ligand | 1 µM | 91
CNC(=O)[C@@H]1CC[C@@H](n2c(-c3ccc4cnccc4c3)nc3ccc(C(=O)NCc4cccc(C(N)=O)c4)cc32)C1 | binding | competition with immobilised ligand | 1 µM | 100
O=C(c1ccc(Nc2ncc(Cl)c(-c3ccc(Cl)s3)n2)cc1)N1CCC(N2CCCC2)CC1 | binding | competition with immobilised ligand | 1 µM | 58
CN(C)c1nccc(-c2cnn3ncccc23)n1 | binding | – | 1 µM | 92
CO[C@H]1CC[C@H](CNc2ccc(S(=O)(=O)NC(=O)c3ccc(N4CCN(CC5=C(c6ccc(Cl)cc6)CC(C)(C)CC5)CC4)cc3Oc3cnc4[nH]ccc4c3)cc2[N+](=O)[O-])CC1 | cell-free assay | competition with immobilised ligand | 1 µM | 99
C[C@@H](c1ccc(-n2cnc3c(N)ncnc32)cc1)N1CCc2nn(C)c(Cc3ccccc3)c2C1=O | binding | competition with immobilised ligand | 0.1 µM | 69
CN(CCCC(F)(F)F)c1nccc(-c2cnn3ncccc23)n1 | binding | – | 1 µM | 100
Nc1ncc2c(n1)-c1c([nH]c3ccc(C#CC4CC4)cc13)CCCC2 | binding | competition with immobilised ligand | 1 µM | 97
CS(=O)(=O)N1CCCC(NC(=O)[C@H](CCC2CCCCC2)NC(=O)c2ccc(CNc3ncnc4c3nnn4-c3ccccc3)cc2)C1 (stereo partly drawn) | cell-free assay | competition with immobilised ligand | 0.1 µM | 100
c1cncc(-c2cccc(Nc3nccc(NC4CCCCC4)n3)c2)c1 | binding | competition with immobilised ligand | 10 µM | 76
N[C@H]1CCN(c2nccc(-c3cnn4ncccc34)n2)C1 | binding | – | 1 µM | 100
O=C(Nc1c[nH]nc1C(=O)NC1CCNCC1)c1cc(F)cc(F)c1 | binding | competition with immobilised ligand | 1 µM | 100
